These results are taken from ChEMBL document CHEMBL1155297, “Synthesis, antimicrobial and antioxidant activities of substituted pyrazoles, isoxazoles, pyrimidine and thioxopyrimidine derivatives” (2009).

SMILES strings stand for the structures.

Holding throughout (format): functional
Assay [1] has as its system Aspergillus niger. As to the kind of experiment: Antifungal activity against Aspergillus niger NCIM 596 at 100 ug/disk after 48 hrs by agar disk diffusion method. Conditions: NCIM 596, 48 h, read-out: IZ. The method in brief:
(§1)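 Fungal disc diffusion on nutrient agar plates pre-inoculated with each fungus. 6 mm sterile paper discs carried the compound in DMSO at the stated amount per disc. Plates were held at 37 °C, and inhibition-zone diameter was measured after 48 h. Values are the mean of three independent triplicate readings.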
(In agar diffusion tests the substance spreads into inoculated agar from a disc or well.)

Assay [2] has as its system Bacillus subtilis. Description: Antibacterial activity against Bacillus subtilis NCIM 2063 at 200 ug/disk after 24 hrs by agar disk diffusion method. The settings on record: NCIM 2063, 24 h, read-out: IZ. The gist of the method: (§2)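 Agar disc diffusion on nutrient agar plates pre-inoculated with each bacterium. Sterile 6 mm filter-paper discs were moistened with compound in DMSO at the stated per-disc amount. Plates were incubated at 37 °C, and the growth-inhibition zone diameter was read after 24 h. Each determination was run in triplicate, and the mean of three independent readings is reported.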

The subject of assay [3] is Fusarium solani. As to the kind of experiment: Antifungal activity against Fusarium solani NCIM 1330 at 200 ug/disk after 48 hrs by agar disk diffusion method. Conditions: NCIM 1330, 48 h, read-out: IZ. The method in brief: as §1
Assay [4] concerns Staphylococcus aureus. As to the kind of experiment: Antibacterial activity against Staphylococcus aureus NCIM 5021 at 100 ug/disk after 24 hrs by agar disk diffusion method. The settings on record: NCIM 5021, 24 h, read-out: IZ. The method in brief: as §2
Assay [5] deals with Fusarium solani. Description: Antifungal activity against Fusarium solani NCIM 1330 at 100 ug/disk after 48 hrs by agar disk diffusion method. The settings on record: NCIM 1330, 48 h, read-out: IZ. The method in brief:
as §1

Assay [6] concerns Radical scavenging activity. Description: Antioxidant activity assessed as DPPH free radical scavenging activity at 100 uM after 20 mins. The gist of the method: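 DPPH scavenging: compound solutions were added to DPPH in dioxane/ethanol and kept at ambient temperature for 20 min. Absorbance was read at 517 nm. The test–control difference was expressed as percent DPPH radical scavenging.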
(DPPH is a stable violet radical that fades when it is reduced.)

Assay [7] relates to Bacillus subtilis. As to the kind of experiment: Antibacterial activity against Bacillus subtilis NCIM 2063 at 100 ug/disk after 24 hrs by agar disk diffusion method. The settings on record: NCIM 2063, 24 h, read-out: IZ. The gist of the method:
as §2

The test system of assay [8] is Curvularia lunata. Description: Antifungal activity against Curvularia lunata NCIM 716 at 100 ug/disk after 48 hrs by agar disk diffusion method. The settings on record: NCIM 716, 48 h, read-out: IZ. The method in brief: as §1
Assay [9] concerns Curvularia lunata. As to the kind of experiment: Antifungal activity against Curvularia lunata NCIM 716 at 200 ug/disk after 48 hrs by agar disk diffusion method. Conditions: NCIM 716, 48 h, read-out: IZ. The gist of the method: as §1
A short description of assay [10]: Antioxidant activity assessed as nitric oxide production at 100 uM after 120 mins by Griess reagent method. The gist of the method:
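Nitric oxide assay with Griess read-out. At intervals, 0.5 ml of incubation solution was mixed with 0.5 ml Griess reagent (1% sulfanilamide, 0.1% N-naphthylethylenediamine dihydrochloride, 2% o-phosphoric acid in water). The control received an equal amount of solvent and was handled identically.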
Background: Nitrite, measured by Griess reagent, commonly stands in for NO production.

Assay [11] concerns Staphylococcus aureus. As to the kind of experiment: Antibacterial activity against Staphylococcus aureus NCIM 5021 at 200 ug/disk after 24 hrs by agar disk diffusion method. Conditions: NCIM 5021, 24 h, read-out: IZ. The method in brief:
as §2

Assay [12] concerns Klebsiella pneumoniae. As to the kind of experiment: Antibacterial activity against Klebsiella pneumoniae NCIM 2957 at 200 ug/disk after 24 hrs by agar disk diffusion method. The settings on record: NCIM 2957, 24 h, read-out: IZ. The gist of the method:
as §2

The subject of assay [13] is Proteus vulgaris. As to the kind of experiment: Antibacterial activity against Proteus vulgaris NCIM 2027 at 100 ug/disk after 24 hrs by agar disk diffusion method. The settings on record: NCIM 2027, 24 h, read-out: IZ. The gist of the method:
as §2

The subject of assay [14] is Proteus vulgaris. Description: Antibacterial activity against Proteus vulgaris NCIM 2027 at 200 ug/disk after 24 hrs by agar disk diffusion method. Conditions: NCIM 2027, 24 h, read-out: IZ. The gist of the method: as §2
Assay [15] concerns Aspergillus niger. As to the kind of experiment: Antifungal activity against Aspergillus niger NCIM 596 at 200 ug/disk after 48 hrs by agar disk diffusion method. Conditions: NCIM 596, 48 h, read-out: IZ. The method in brief:
as §1

Assay [16] concerns Klebsiella pneumoniae. As to the kind of experiment: Antibacterial activity against Klebsiella pneumoniae NCIM 2957 at 100 ug/disk after 24 hrs by agar disk diffusion method. The settings on record: NCIM 2957, 24 h, read-out: IZ. The method in brief: as §2

Take `Cc1ccc(S(=O)(=O)CC(C2C(=N)ON=C2N)S(=O)(=O)c2ccc(C)cc2)cc1` (centres undefined): the zone of inhibition at 100 µg/disc in assay [1] stood at 26 mm; in assay [4], 26 mm; in assay [5], 28 mm; in [7] it was 26 mm; in assay [8] it was 28 mm; in assay [13], 24 mm. Besides, the zone of inhibition at 100 µg/disc in [16] was 25 mm. The zone of inhibition at 200 µg/disc in [2] came out at 29 mm; in [3], 31 mm; in assay [9] it was 30 mm; in assay [11], 27 mm; in assay [12] it was 27 mm; in [14], 25 mm. Further, the zone of inhibition at 200 µg/disc in [15] is 29 mm. The inhibition in assay [6] is 80.8%; in assay [10] it was 81.5%.

For the compound `NC1=NC(=O)N=C(N)C1C(CS(=O)(=O)c1ccccc1)S(=O)(=O)c1ccccc1` (centres undefined), the zone of inhibition at 100 µg/disc worked out at 15 mm in assay [1]; 18 mm in assay [4]; 14 mm in assay [5]; 16 mm in assay [7]; 18 mm in assay [8]; 14 mm in assay [13]. The zone of inhibition at 100 µg/disc in assay [16] was 16 mm. Besides, the zone of inhibition at 200 µg/disc in [2] turned out to be 19 mm; in assay [3], 19 mm; in assay [9], 21 mm; in assay [11], 20 mm; in assay [12], 18 mm; in [14], 16 mm. In [15], the zone of inhibition at 200 µg/disc was determined as 18 mm. The values for the inhibition in assay [6] and in assay [10] were 28.8% and 29.7%, respectively.

Turning to `Cc1ccc(C(=O)CC(C(=O)c2ccc(C)cc2)C2C(N)=NC(=S)N=C2N)cc1` (centres undefined), the zone of inhibition at 100 µg/disc in assay [1] amounted to 14 mm; in assay [4], 20 mm; in assay [5] it was 15 mm; in assay [7], 21 mm; in assay [8], 15 mm; in assay [13] it was 16 mm. Further, the zone of inhibition at 100 µg/disc in [16] worked out at 18 mm. In addition, the zone of inhibition at 200 µg/disc worked out at 24 mm in assay [2]; 19 mm in assay [3]; 18 mm in [9]; 21 mm in [11]; 20 mm in assay [12]; 18 mm in [14]. Further, in [15], the zone of inhibition at 200 µg/disc is 16 mm. Besides, the inhibition in [6] stood at 32.3%; in assay [10], 29.4%.

As for `CN1C(=N)C(C(CS(=O)(=O)c2ccccc2)S(=O)(=O)c2ccccc2)C(=N)N(C)C1=O` (centres undefined), the zone of inhibition at 100 µg/disc in assay [1] is 14 mm; in assay [4] it was 13 mm; in assay [5], 13 mm; in assay [7], 14 mm; in [8], 16 mm; in assay [13] it was 10 mm. Moreover, in assay [16], the zone of inhibition at 100 µg/disc was determined as 9 mm. For the same compound, the zone of inhibition at 200 µg/disc in assay [2] was 16 mm; in assay [3], 16 mm; in [9], 20 mm; in assay [11], 15 mm; in assay [12] it was 12 mm; in assay [14], 12 mm. The zone of inhibition at 200 µg/disc in assay [15] came out at 16 mm. Also, the inhibition is 27.7% in [6] and 26.9% in [10].

As for `N=C1ON=C(N)C1C(CC(=O)c1ccccc1)C(=O)c1ccccc1` (centres undefined), the zone of inhibition at 100 µg/disc was 27 mm in assay [1]; 23 mm in assay [4]; 30 mm in assay [5]; 24 mm in assay [7]; 30 mm in assay [8]; 21 mm in [13]. In addition, in assay [16], the zone of inhibition at 100 µg/disc amounted to 23 mm. In addition, the zone of inhibition at 200 µg/disc amounted to 27 mm in assay [2]; 31 mm in assay [3]; 32 mm in assay [9]; 26 mm in [11]; 25 mm in [12]; 24 mm in [14]. Moreover, in [15], the zone of inhibition at 200 µg/disc was found to be 29 mm. The inhibition in [6] came out at 42.3%; in assay [10], 43.5%.

Turning to `Cc1ccc(S(=O)(=O)CC(C2C(N)=NC(=S)N=C2N)S(=O)(=O)c2ccc(C)cc2)cc1` (centres undefined), the zone of inhibition at 100 µg/disc stood at 17 mm in assay [1]; 21 mm in assay [4]; 19 mm in [5]; 20 mm in [7]; 21 mm in [8]; 20 mm in assay [13]. The zone of inhibition at 100 µg/disc in assay [16] was found to be 19 mm. Also, the zone of inhibition at 200 µg/disc in assay [2] was 22 mm; in assay [3], 21 mm; in [9] it was 23 mm; in [11], 24 mm; in assay [12], 21 mm; in [14], 20 mm. Besides, in [15], the zone of inhibition at 200 µg/disc came out at 20 mm. The inhibition was found to be 38.7% in assay [6] and 39.9% in [10].

In the case of `Cc1ccc(C(=O)CC(C(=O)c2ccc(C)cc2)C2C(=N)ON=C2N)cc1` (centres undefined), the zone of inhibition at 100 µg/disc in assay [1] stood at 24 mm; in assay [4], 22 mm; in [5], 32 mm; in assay [7], 26 mm; in assay [8], 31 mm; in assay [13] it was 21 mm. Moreover, the zone of inhibition at 100 µg/disc in assay [16] amounted to 22 mm. The zone of inhibition at 200 µg/disc was 28 mm in [2]; 34 mm in assay [3]; 33 mm in [9]; 25 mm in assay [11]; 24 mm in assay [12]; 23 mm in assay [14]. Moreover, the zone of inhibition at 200 µg/disc in assay [15] was 27 mm. The inhibition in assay [6] amounted to 58.1%; in assay [10], 54.3%.

Consider `Cc1ccc(C(=O)CC(C(=O)c2ccc(C)cc2)C2C(=N)N(C)C(=O)N(C)C2=N)cc1` (centres undefined), for which the zone of inhibition at 100 µg/disc in assay [1] turned out to be 10 mm; in assay [4], 10 mm; in [5], 12 mm; in [7], 9 mm; in assay [8] it was 14 mm; in assay [13], 7 mm. In addition, the zone of inhibition at 100 µg/disc in [16] worked out at 7 mm. In addition, the zone of inhibition at 200 µg/disc in assay [2] worked out at 10 mm; in [3], 15 mm; in assay [9], 16 mm; in assay [11], 12 mm; in assay [12] it was 8 mm; in assay [14], 9 mm. In addition, the zone of inhibition at 200 µg/disc in [15] turned out to be 12 mm. Further, the values for the inhibition in [6] and in [10] were 21.7% and 20.3%, respectively.

As for `NC1=NC(=O)N=C(N)C1C(CS(=O)(=O)c1ccc(Cl)cc1)S(=O)(=O)c1ccc(Cl)cc1` (centres undefined), the zone of inhibition at 100 µg/disc was determined as 16 mm in assay [1]; 22 mm in [4]; 17 mm in assay [5]; 23 mm in assay [7]; 19 mm in assay [8]; 17 mm in assay [13]. Further, the zone of inhibition at 100 µg/disc in assay [16] stood at 18 mm. Further, the zone of inhibition at 200 µg/disc in assay [2] was 25 mm; in assay [3], 20 mm; in [9], 23 mm; in [11], 24 mm; in assay [12], 20 mm; in [14], 19 mm. Besides, in assay [15], the zone of inhibition at 200 µg/disc amounted to 19 mm. The results for the inhibition in assay [6] and in assay [10] were 35.8% and 35.9%, respectively.

One may read the inhibition as how much of the control response was suppressed.
